Assay results reported in the RNAGym collection of RNA variant scans (doi:10.1002/anie.201605470).

B1: Osa-1-4 twister ribozyme (parent)
chain: CCGCCUAACACUGCCAAUGCCGGUCCCAAGCCCGGAUAAAAGUGGAGGGGGCGG

Variants of: B1
Experiment: self-cleavage, relative activity (ratio to wild type); higher = more cleavage; co-transcriptional
How it was run: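 The 48 positions downstream of the cleavage site in a DNA template for a 54-nucleotide Oryza sativa twister ribozyme carried 97 % wild-type base and 1 % of each other base. After in vitro transcription (2 h, 37 °C) with co-transcriptional self-cleavage, the RNA was reverse-transcribed with a template-switching oligonucleotide, PCR-amplified and deep-sequenced. Relative activity is the fraction cleaved, judged by reads with or without upstream sequence and normalised to wild type.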

Variant	self-cleavage
CCGCCUAACACGGCCAAUGCCGGUCCCAAGCCCGGAUAAAAGUGGAGGGGGCCG [G53C U12G]	0.04
CCGCCUAACACAGCCAAUGCCGGUCCCAAGCCCGGAUAAAAGUGGAGGGGGCCG [G53C U12A]	0.07
CCGCCUAACACCGCCAAUGCCGGUCCCAAGCCCGGAUAAAAGUGGAGGGGGCCG [G53C U12C]	0.05
CCGCCUAACACUGCCAAUGCCGGUCCCAAGCCCGGAUAAAAGUGGAGGGGGCUG [G53U]	0.56
CCGCCUAACACUGCCAAUGCCGGUCCCAAGCCCGGAUAAAAGUGGAGGGGGCCG [G53C]	0.13
CCGCCUAACACCGCCAAUGCCGGUCCCAAGCCCGGAUAAAAGUGGAGGGGGCGC [G54C U12C]	0.57
CCGCCUAACACGGCCAAUGCCGGUCCCAAGCCCGGAUAAAAGUGGAGGGGGCGC [G54C U12G]	0.32
CCGCCUAACACAGCCAAUGCCGGUCCCAAGCCCGGAUAAAAGUGGAGGGGGCGC [G54C U12A]	0.43
CCGCCUAACACCGCCAAUGCCGGUCCCAAGCCCGGAUAAAAGUGGAGGGGGCUG [G53U U12C]	0.13
CCGCCUAACACGGCCAAUGCCGGUCCCAAGCCCGGAUAAAAGUGGAGGGGGCUG [G53U U12G]	0.07
CCGCCUAACACAGCCAAUGCCGGUCCCAAGCCCGGAUAAAAGUGGAGGGGGCUG [G53U U12A]	0.12
CCGCCUAACACUGCCAAUGCCGGCCCCAAGCCCGGAUAAAAGUGGAGGGGGCCG [G53C U24C]	0.03
CCGCCUAACACUGCCAAUGCCGGACCCAAGCCCGGAUAAAAGUGGAGGGGGCCG [G53C U24A]	0.04
CCGCCUAACACUGCCAAUGCCGGGCCCAAGCCCGGAUAAAAGUGGAGGGGGCCG [G53C U24G]	0.01
CCGCCUAACACUGCCAAUGCCGGUCCCAAGCCCGGAUAAAAGUGGAGGGGGCCC [G53C G54C]	0.08
CCGCCUAACACUGCCAAUGCCGGUCCCAAGCCCGGAUAAAAGUGGAGGGGGCCU [G53C G54U]	0.25
CCGCCUAACACUGCCAAUGCCGGUCCCAAGCCCGGAUAAAAGUGGAGGGGGCCA [G53C G54A]	0.1
CCGCCUAACACUGCCAAUGCCGGUCCCAAGCCCGGAUAAAAGGGGAGGGGGCCG [G53C U43G]	0.07
CCGCCUAACACUGCCAAUGCCGGUCCCAAGCCCGGAUAAAAGCGGAGGGGGCCG [G53C U43C]	0.07
CCGCCUAACACUGCCAAUGCCGGUCCCAAGCCCGGAUAAAAGAGGAGGGGGCCG [G53C U43A]	0.08
CCGCCUAACACUGCCAAUGCCGGGCCCAAGCCCGGAUAAAAGUGGAGGGGGCGA [G54A U24G]	0.03
CCGCCUAACACUGCCAAUGCCGGACCCAAGCCCGGAUAAAAGUGGAGGGGGCGA [G54A U24A]	0.13

Variant	self-cleavage
CCGCCUAACACUGCCAAUGCCGGCCCCAAGCCCGGAUAAAAGUGGAGGGGGCGA [G54A U24C]	0.13
CCGCCUAACACUGCCAACGCCGGUCCCAAGCCCGGAUAAAAGUGGAGGGGGCGC [G54C U18C]	0.91
CCGCCUAACACUGCCAAGGCCGGUCCCAAGCCCGGAUAAAAGUGGAGGGGGCGC [G54C U18G]	0.77
CCGCCUAACACUGCCAAAGCCGGUCCCAAGCCCGGAUAAAAGUGGAGGGGGCGC [G54C U18A]	0.85
CCGCCUAACACAGCCAAUGCCGGUCCCAAGCCCGGAUAAAAGUGGAGGGGGCGU [G54U U12A]	0.62
CCGCCUAACACGGCCAAUGCCGGUCCCAAGCCCGGAUAAAAGUGGAGGGGGCGU [G54U U12G]	0.4
CCGCCUAACACCGCCAAUGCCGGUCCCAAGCCCGGAUAAAAGUGGAGGGGGCGU [G54U U12C]	0.67
CCGCCUAACACUGCCAAUGCCGGUCCCAAGCCCGGAAAAAAGUGGAGGGGGCCG [G53C U37A]	0.06
CCGCCUAACACUGCCAAUGCCGGUCCCAAGCCCGGACAAAAGUGGAGGGGGCCG [G53C U37C]	0.11
CCGCCUAACACUGCCAAUGCCGGUCCCAAGCCCGGAGAAAAGUGGAGGGGGCCG [G53C U37G]	0.15
CCGCCUAACACUGCCAAAGCCGGUCCCAAGCCCGGAUAAAAGUGGAGGGGGCCG [G53C U18A]	0.09
CCGCCUAACACUGCCAAGGCCGGUCCCAAGCCCGGAUAAAAGUGGAGGGGGCCG [G53C U18G]	0.14
CCGCCUAACACUGCCAACGCCGGUCCCAAGCCCGGAUAAAAGUGGAGGGGGCCG [G53C U18C]	0.1
CCGCCUAACACUGCCAAUGCCGGUCCCAAGCCCGGACAAAAGUGGAGGGGGCGU [G54U U37C]	1.02
CCGCCUAACACUGCCAAUGCCGGUCCCAAGCCCGGAAAAAAGUGGAGGGGGCGU [G54U U37A]	0.73
CCGCCUAACACUGCCAAUGCCGGUCCCAAGCCCGGAGAAAAGUGGAGGGGGCGU [G54U U37G]	0.98
CCGCCUAACACGGCCAAUGCCGGUCCCAAGCCCGGAUAAAAGUGGAGGGGGCGA [G54A U12G]	0.28
CCGCCUAACACCGCCAAUGCCGGUCCCAAGCCCGGAUAAAAGUGGAGGGGGCGA [G54A U12C]	0.56
CCGCCUAACACAGCCAAUGCCGGUCCCAAGCCCGGAUAAAAGUGGAGGGGGCGA [G54A U12A]	0.48
CCGCCUAACACUGCCAAUGCCGGUCCCAAGCCCGGAUAAAAGUGGAGGGGGCUU [G53U G54U]	0.46
CCGCCUAACACUGCCAAUGCCGGUCCCAAGCCCGGAUAAAAGUGGAGGGGGCUA [G53U G54A]	0.25
CCGCCUAACACUGCCAAUGCCGGUCCCAAGCCCGGAUAAAAGUGGAGGGGGCUC [G53U G54C]	0.14

Variant	self-cleavage
CCGCCUAACACUGCCAAUGCCGGACCCAAGCCCGGAUAAAAGUGGAGGGGGCGC [G54C U24A]	0.07
CCGCCUAACACUGCCAAUGCCGGCCCCAAGCCCGGAUAAAAGUGGAGGGGGCGC [G54C U24C]	0.11
CCGCCUAACACUGCCAAUGCCGGGCCCAAGCCCGGAUAAAAGUGGAGGGGGCGC [G54C U24G]	0.02
CCGCCUAACACUGCCAAUGCCGGUCCCAAGCCCGGAUAAAAGCGGAGGGGGCGC [G54C U43C]	0.6
CCGCCUAACACUGCCAAUGCCGGUCCCAAGCCCGGAUAAAAGAGGAGGGGGCGC [G54C U43A]	0.86
CCGCCUAACACUGCCAAUGCCGGUCCCAAGCCCGGAUAAAAGGGGAGGGGGCGC [G54C U43G]	0.76
CCGCCUAACACUGCCAAUGCCGGUCCCAAGCCCGGACAAAAGUGGAGGGGGCUG [G53U U37C]	0.55
CCGCCUAACACUGCCAAUGCCGGUCCCAAGCCCGGAGAAAAGUGGAGGGGGCUG [G53U U37G]	0.61
CCGCCUAACACUGCCAAUGCCGGUCCCAAGCCCGGAAAAAAGUGGAGGGGGCUG [G53U U37A]	0.32
CCGCCUAACACUGCCAACGCCGGUCCCAAGCCCGGAUAAAAGUGGAGGGGGCGA [G54A U18C]	0.93
CCGCCUAACACUGCCAAAGCCGGUCCCAAGCCCGGAUAAAAGUGGAGGGGGCGA [G54A U18A]	0.88
CCGCCUAACACUGCCAAGGCCGGUCCCAAGCCCGGAUAAAAGUGGAGGGGGCGA [G54A U18G]	0.71
CCGCCUAACACUGCCAAAGCCGGUCCCAAGCCCGGAUAAAAGUGGAGGGGGCUG [G53U U18A]	0.41
CCGCCUAACACUGCCAACGCCGGUCCCAAGCCCGGAUAAAAGUGGAGGGGGCUG [G53U U18C]	0.3
CCGCCUAACACUGCCAAGGCCGGUCCCAAGCCCGGAUAAAAGUGGAGGGGGCUG [G53U U18G]	0.39
CCGCCUAACACUGCCAAUGCCGGGCCCAAGCCCGGAUAAAAGUGGAGGGGGCGU [G54U U24G]	0.04
CCGCCUAACACUGCCAAUGCCGGACCCAAGCCCGGAUAAAAGUGGAGGGGGCGU [G54U U24A]	0.34
CCGCCUAACACUGCCAAUGCCGGCCCCAAGCCCGGAUAAAAGUGGAGGGGGCGU [G54U U24C]	0.23
CCGCCUAACACUGCCAAUGCCGGUCCCAAGCCCGGAGAAAAGUGGAGGGGGCGA [G54A U37G]	1
CCGCCUAACACUGCCAAUGCCGGUCCCAAGCCCGGACAAAAGUGGAGGGGGCGA [G54A U37C]	0.98
CCGCCUAACACUGCCAAUGCCGGUCCCAAGCCCGGAAAAAAGUGGAGGGGGCGA [G54A U37A]	0.73
CCGCCUAACACUGCCAAUGCCGGGCCCAAGCCCGGAUAAAAGUGGAGGGGGCUG [G53U U24G]	0.03

Variant	self-cleavage
CCGCCUAACACUGCCAAUGCCGGACCCAAGCCCGGAUAAAAGUGGAGGGGGCUG [G53U U24A]	0.06
CCGCCUAACACUGCCAAUGCCGGCCCCAAGCCCGGAUAAAAGUGGAGGGGGCUG [G53U U24C]	0.06
CCGCCUAACACUGCCAAUGCCGGUCCCAAGCCCGGAUAAAAGGGGAGGGGGCAG [G53A U43G]	0.37
CCGCCUAACACUGCCAAUGCCGGUCCCAAGCCCGGAUAAAAGCGGAGGGGGCAG [G53A U43C]	0.43
CCGCCUAACACUGCCAAAGCCGGUCCCAAGCCCGGAUAAAAGUGGAGGGGGCGU [G54U U18A]	0.9
CCGCCUAACACUGCCAAGGCCGGUCCCAAGCCCGGAUAAAAGUGGAGGGGGCGU [G54U U18G]	0.73
CCGCCUAACACUGCCAACGCCGGUCCCAAGCCCGGAUAAAAGUGGAGGGGGCGU [G54U U18C]	0.95
CCGCCUAACACUGCCAAUGCCGGUCCCAAGCCCGGAUAAAAGCGGAGGGGGCGU [G54U U43C]	0.7
CCGCCUAACACUGCCAAUGCCGGUCCCAAGCCCGGAUAAAAGAGGAGGGGGCGU [G54U U43A]	0.84
CCGCCUAACACUGCCAAUGCCGGUCCCAAGCCCGGAUAAAAGGGGAGGGGGCGU [G54U U43G]	0.7
CCGCCUAACACUGCCAAUGCCGGUCCCAAGCCCGGAUAAAAGUGGAGGGGGCGU [G54U]	1
CCGCCUAACACUGCCAAUGCCGGUCCCAAGCCCGGAUAAAAGUGGAGGGGGCGA [G54A]	1
CCGCCUAACACUGCCAAUGCCGGUCCCAAGCCCGGAUAAAAGUGGAGGGGGCGC [G54C]	1
CCGCCUAACACUGCCAAUGCCGGUCCCAAGCCCGGACAAAAGUGGAGGGGGCGC [G54C U37C]	1.02
CCGCCUAACACUGCCAAUGCCGGUCCCAAGCCCGGAGAAAAGUGGAGGGGGCGC [G54C U37G]	1.03
CCGCCUAACACUGCCAAUGCCGGUCCCAAGCCCGGAAAAAAGUGGAGGGGGCGC [G54C U37A]	0.71
CCGCCUAACACUGCCAAUGCCGGUCCCAAGCCCGGAUAAAAGCGGAGGGGGCGA [G54A U43C]	0.58
CCGCCUAACACUGCCAAUGCCGGUCCCAAGCCCGGAUAAAAGAGGAGGGGGCGA [G54A U43A]	0.84
CCGCCUAACACUGCCAAUGCCGGUCCCAAGCCCGGAUAAAAGGGGAGGGGGCGA [G54A U43G]	0.69
CCGCCUAACACUGCCAAUGCCGGUCCCAAGCCCGGAUAAAAGGGGAGGGGGCUG [G53U U43G]	0.13
CCGCCUAACACUGCCAAUGCCGGUCCCAAGCCCGGAUAAAAGCGGAGGGGGCUG [G53U U43C]	0.15
CCGCCUAACACUGCCAAUGCCGGUCCCAAGCCCGGAUAAAAGAGGAGGGGGCUG [G53U U43A]	0.2
